Assay results taken from ChEMBL document CHEMBL1144782, “Isoindolo[2,1-a]quinoxaline derivatives, novel potent antitumor agents with dual inhibition of tubulin polymerization and topoisomerase I” (2008).

Key:
Assay type in all cases: functional
PC-3 = experiment: Antitumor activity against human PC3 cells
Procedure, shortened: (§1)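 Run by the NCI in its in vitro disease-oriented screen of about 60 human tumour cell lines. For each line it reports pGI50 (50% net growth inhibition), pTGI (total growth inhibition) and pLC50 (50% net cell death), each as –log molar concentration. Where an effect was not reached within the tested range, the highest tested concentration was used.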

NCI-H522 = experiment: Antitumor activity against human NCI-H522 cells; procedure, shortened: as §1
UACC-62 = experiment: Antitumor activity against human UACC62 cells
Procedure, shortened: (§2)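 NCI 60-cell-line screen. Parameters were GI50 (50% net growth inhibition), TGI and LC50, each reported as –log molar concentration. Where an effect was not reached within the tested range, the highest tested concentration was used in the calculation.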

Hs-578T = experiment: Antitumor activity against human HS578T cells; procedure, shortened: as §1
SF-295 = experiment: Antitumor activity against human SF295 cells; procedure, shortened: as §1
SF-268 [1] = experiment: Antitumor activity against human SF268 cells; procedure, shortened: as §1
T47D = experiment: Antitumor activity against human T47D cells; procedure, shortened: as §2
ACHN = experiment: Antitumor activity against human ACHN cells; procedure, shortened: as §1
NCI/ADR-RES = experiment: Antitumor activity against human NCI/ADR-RES cells; procedure, shortened: as §1
MCF7 [2] = experiment: Resistance index, Ratio of GI50 for human multidrug-resistant MCF7 cells to GI50 for human MCF7 cells
Procedure, shortened: (§3)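 Growth inhibition by MTT after 72 h incubation. Resistant sublines: LoVoDoxo and MCF-7 MDR were kept in 0.1 µg/mL doxorubicin; CEMVbl-100 was selected against vinblastine. GI50 given as mean ± SEM of three independent experiments. Resistance index is resistant-line GI50 over parental GI50.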

CAKI-1 = experiment: Antitumor activity against human CAKI1 cells; procedure, shortened: as §1
OVCAR-8 = experiment: Antitumor activity against human OVCAR8 cells; procedure, shortened: as §1
[3] = Antitumor activity against human […] cells; procedure, shortened: as §1
SW-620 = experiment: Antitumor activity against human SW620 cells; procedure, shortened: as §2
EKVX = experiment: Antitumor activity against human EKVX cells; procedure, shortened: as §1
A498 = experiment: Antitumor activity against human A498 cells; procedure, shortened: as §1
HCT-116 = experiment: Antitumor activity against human HCT116 cells; procedure, shortened: as §1
MCF7 [4] = experiment: Growth inhibition of human MCF7 cells after 72 hrs by MTT assay; settings: MCF7, 72 h; procedure, shortened: as §3
HOP-62 = experiment: Antitumor activity against human HOP62 cells; procedure, shortened: as §1
BT-549 = experiment: Antitumor activity against human BT549 cells; procedure, shortened: as §1
OVCAR-4 = experiment: Antitumor activity against human OVCAR4 cells; procedure, shortened: as §1
NCI-H23 = experiment: Antitumor activity against human NCI-H23 cells; procedure, shortened: as §1
SR = experiment: Antitumor activity against human SR cells; procedure, shortened: as §2
U-251 = experiment: Antitumor activity against human U251 cells; procedure, shortened: as §2
M14 = experiment: Antitumor activity against human M14 cells; procedure, shortened: as §1
RPMI-8226 = experiment: Antitumor activity against human RPMI8226 cells; procedure, shortened: as §1
SF-268 [5] = experiment: Cell viability against human SF268 cells at 10 uM
A549 = experiment: Antitumor activity against human A549 cells; procedure, shortened: as §1
MCF7 [6] = experiment: Cell viability against human MCF7 cells at 10 uM
KM12 = experiment: Antitumor activity against human KM12 cells; procedure, shortened: as §1
RXF 393 = experiment: Antitumor activity against human RXF393 cells; procedure, shortened: as §1
HT-29 = experiment: Antitumor activity against human HT29 cells; procedure, shortened: as §1
SK-OV-3 = experiment: Antitumor activity against human SKOV3 cells; procedure, shortened: as §1
HCT-15 = experiment: Antitumor activity against human HCT15 cells; procedure, shortened: as §1
SK-MEL-2 = experiment: Antitumor activity against human SKMEL2 cells; procedure, shortened: as §1
786-0 = experiment: Antitumor activity against human 786-0 cells; procedure, shortened: as §1
MCF7 [7] = experiment: Antitumor activity against human MCF7 cells; procedure, shortened: as §1
CCRF-CEM = experiment: Growth inhibition of human CEM cells after 72 hrs by MTT assay; procedure, shortened: as §3
LOX IMVI = experiment: Antitumor activity against human LOXIMVI cells; procedure, shortened: as §1
TK-10 = experiment: Antitumor activity against human TK10 cells; procedure, shortened: as §2
[8] = read-out: Log LC50 (the source's name) (converted)

## COc1ccc2c(c1)[nH]c(=O)c1c3ccccc3cn21
PC-3
  GI50: 0.0372 µM
  LC50 (50% net cell death): > 100 µM
PC-3; read-out: pTGI (converted)
  TGI: 2.57 µM
NCI-H522
  GI50: 0.0603 µM
NCI-H522; [8]
  CC50: 10 µM
NCI-H522; read-out: pTGI (converted)
  TGI: 2.29 µM
UACC-62
  GI50: 0.0741 µM
  LC50: 4.37 µM
UACC-62; read-out: pTGI (converted)
  TGI: 1.91 µM
Hs-578T
  GI50: 0.0513 µM
Hs-578T; [8]
  CC50: > 100 µM
Hs-578T; read-out: pTGI (converted)
  TGI: 2.69 µM
SF-295
  GI50: 0.0269 µM
SF-295; [8]
  CC50: 4.17 µM
SF-295; read-out: pTGI (converted)
  TGI: 1.05 µM
SF-268 [1]
  GI50: 0.0741 µM
SF-268 [1]; [8]
  CC50: 87.1 µM
SF-268 [1]; read-out: pTGI (converted)
  TGI: 2.95 µM
T47D
  GI50: 0.0479 µM
  LC50: > 100 µM
T47D; read-out: pTGI (converted)
  TGI: 4.57 µM
ACHN
  GI50: 0.126 µM
  LC50 (50% net cell kill): 4.37 µM
ACHN; read-out: pTGI (converted)
  TGI: 1.82 µM
NCI/ADR-RES
  GI50: 0.0214 µM
  LC50: 10 µM
NCI/ADR-RES; read-out: pTGI (converted)
  TGI: 0.0575 µM
MCF7 [2]
  RatioGI50: 0.9
CAKI-1
  GI50: 0.0355 µM
  LC50: 5.13 µM
CAKI-1; read-out: pTGI (converted)
  TGI: 2 µM
OVCAR-8
  GI50: 0.0575 µM
  LC50 (50% net cell death): > 100 µM
OVCAR-8; read-out: pTGI (converted)
  TGI: 2.34 µM
[3]
  GI50: 0.0562 µM
  LC50: 3.09 µM
[3]; read-out: pTGI (converted)
  TGI: 0.741 µM
SW-620
  GI50: 0.0263 µM
SW-620; [8]
  CC50: 4.17 µM
SW-620; read-out: pTGI (converted)
  TGI: 1.41 µM
EKVX
  GI50: 0.0912 µM
  LC50 (50% net cell kill): > 100 µM
EKVX; read-out: pTGI (converted)
  TGI: 29.5 µM
A498
  GI50: 0.0224 µM
A498; [8]
  CC50: > 100 µM
A498; read-out: pTGI (converted)
  TGI: 1.35 µM
HCT-116
  GI50: 0.0398 µM
  LC50: 4.47 µM
HCT-116; read-out: pTGI (converted)
  TGI: 1.32 µM
MCF7 [4]
  GI50: 0.17 µM
HOP-62
  GI50: 0.0309 µM
  LC50 (50% net cell death): 3.89 µM
HOP-62; read-out: pTGI (converted)
  TGI: 1.23 µM
BT-549
  GI50: 0.055 µM
  LC50 (50% net cell kill): 6.31 µM
BT-549; read-out: pTGI (converted)
  TGI: 2.04 µM
OVCAR-4
  GI50: 0.0912 µM
  LC50 (50% net cell kill): > 100 µM
OVCAR-4; read-out: pTGI (converted)
  TGI: 5.13 µM
NCI-H23
  GI50: 0.0427 µM
  LC50 (50% net cell kill): > 100 µM
NCI-H23; read-out: pTGI (converted)
  TGI: 3.39 µM
SR
  GI50: 0.01 µM
  LC50: 75.9 µM
SR; read-out: pTGI (converted)
  TGI: 2.04 µM
U-251
  GI50: 0.0437 µM
U-251; [8]
  CC50: 5.01 µM
U-251; read-out: pTGI (converted)
  TGI: 1.51 µM
M14
  GI50: 0.01 µM
M14; [8]
  CC50: 3.63 µM
M14; read-out: pTGI (converted)
  TGI: 12.9 µM
RPMI-8226
  GI50: 0.0363 µM
RPMI-8226; [8]
  CC50: 6.92 µM
RPMI-8226; read-out: pTGI (converted)
  TGI: 1.41 µM
SF-268 [5]
  Activity: 1%
A549
  GI50: 0.0676 µM
A549; [8]
  CC50: 6.03 µM
A549; read-out: pTGI (converted)
  TGI: 1.66 µM
MCF7 [6]
  Activity: 0%
KM12
  GI50: 0.0331 µM
  LC50 (50% net cell death): 6.03 µM
KM12; read-out: pTGI (converted)
  TGI: 1.51 µM
RXF 393
  GI50: 0.0204 µM
RXF 393; [8]
  CC50: > 100 µM
RXF 393; read-out: pTGI (converted)
  TGI: 3.16 µM
HT-29
  GI50: 0.0339 µM
  LC50: > 100 µM
HT-29; read-out: pTGI (converted)
  TGI: 1.48 µM
SK-OV-3
  GI50: 0.0389 µM
  LC50 (50% net cell kill): 8.51 µM
SK-OV-3; read-out: pTGI (converted)
  TGI: 1.62 µM
HCT-15
  GI50: 0.0263 µM
HCT-15; [8]
  CC50: 4.57 µM
HCT-15; read-out: pTGI (converted)
  TGI: 1.15 µM
SK-MEL-2
  GI50: 0.158 µM
  LC50: 7.76 µM
SK-MEL-2; read-out: pTGI (converted)
  TGI: 2.51 µM
786-0
  GI50: 0.0417 µM
786-0; [8]
  CC50: 4.57 µM
786-0; read-out: pTGI (converted)
  TGI: 1.86 µM
MCF7 [7]
  GI50: 0.0282 µM
  LC50 (50% net cell kill): 5.5 µM
MCF7 [7]; read-out: pTGI (converted)
  TGI: 1.45 µM
CCRF-CEM
  GI50: 0.02 µM
LOX IMVI
  GI50: 0.0708 µM
  LC50 (50% net cell kill): 4.47 µM
LOX IMVI; read-out: pTGI (converted)
  TGI: 1.78 µM
TK-10
  GI50: 0.513 µM
TK-10; [8]
  CC50: 6.61 µM
TK-10; read-out: pTGI (converted)
  TGI: 2.45 µM
